# From PubChem
# A selection: hits, their analogues and other compounds. The true share with any hit is near 1.5%.
# TPT1 inh = inhibitors of Candida albicans tRNA 2'-phosphotransferase TPT1; recombinant caTPT1, FP RNA substrate dephosphorylation; inhibition, % at 5 µM; 0.81% of 300,000 active; AID 1962;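 active = inhibition above the mean of all tested compounds plus 3 SD, set per screening campaign, cut at about 24% in these data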;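 also: plate controls were DMSO alone for no effect and ferristatin control at 100 nM for full effect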
# Rpn11 inh = inhibitors of human proteasome Rpn11; calls only at 20 µM; O00487; human 26S proteasome, Ub4-pepOG fluorescence polarization; 20S core pre-blocked with epoxomicin; 0.59% of 360,000 active;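 active = inhibition at 20 µM, scaled to each plate's controls, above about 33%, limit read from the data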
# HNF4A DNA FP = change in binding of human HNF4 alpha to DNA. 0.3% of 360,000 active. HNF4a-FITC DNA binding, fluorescence polarization, 1 h. activity change, % at 10 µM. P41235; in the data active = activity change above about 30%, passing the limit was not always enough
# Target sequence (P41235 whole entry, looked up): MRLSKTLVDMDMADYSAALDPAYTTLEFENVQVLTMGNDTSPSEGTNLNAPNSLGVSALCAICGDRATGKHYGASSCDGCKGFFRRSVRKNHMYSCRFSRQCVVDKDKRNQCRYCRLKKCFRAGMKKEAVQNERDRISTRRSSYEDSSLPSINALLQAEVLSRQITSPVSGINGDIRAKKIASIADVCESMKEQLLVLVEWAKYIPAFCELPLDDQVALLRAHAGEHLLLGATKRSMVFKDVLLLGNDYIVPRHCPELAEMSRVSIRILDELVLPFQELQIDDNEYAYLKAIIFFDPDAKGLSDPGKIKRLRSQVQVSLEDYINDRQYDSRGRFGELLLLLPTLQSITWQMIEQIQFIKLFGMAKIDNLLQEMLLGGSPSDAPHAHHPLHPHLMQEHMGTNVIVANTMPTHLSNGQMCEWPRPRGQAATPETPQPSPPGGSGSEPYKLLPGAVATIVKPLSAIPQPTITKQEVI
# CSN inh = inhibitors of human CSN-mediated cullin deneddylation | Q92905 | Purified CSN, SCF-Nedd8-OG deneddylation, fluorescence polarization | inhibition, % at 12.5 µM | 0.38% of 360,000 active;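 active = pattern-corrected inhibition above about 35%, with an unprinted fluorescence ratio check between 0.5 and 1.5, limit read from the data, passing the limit was not always enough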;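 also: 0% = enzyme with substrate and 100% = substrate without enzyme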
#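 Material: human Csn5 produced in HEK293T cells; Input: enzyme 0.24 nM; Reagent: SCFSkp2-Nedd8OG substrate at 10 nM final; Dosing: 12.5 µM compound; Incubation: 90 min reaction at room temperature; Detection: fluorescence polarization of the substrate; Evaluation: % inhibition of substrate cleavage by Csn5; Control set: substrate-only high control, full reaction low control.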
# Rpn11 inh conf = Rpn11 inhibition confirmation, single concentration | shares compounds with Rpn11 inh | purified human 26S proteasome, Ub4-pepOG fluorescence polarization; proteasome pretreated with epoxomicin | inhibition, % at 20 µM | 29% of 1,900 active | AID 602318
# MMP-2 inh = blocks human MMP-2, flagging nonselective RPN11 hits | inhibition, % at 20 µM | AID 602330 | shares compounds with Rpn11 inh | 4% of 1,900 active | recombinant MMP-2, FRET peptide cleavage fluorescence;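 also: human MMP-2 activated beforehand with APMA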
# Thrombin FP = thrombin (bovine) inhibition counter-screen | bovine thrombin cleavage of Ub4-pepOG, fluorescence polarization | AID 602333 | inhibition, % at 20 µM | 13% of 1,900 active | shares compounds with Rpn11 inh;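 active = mean inhibition at least 40% at 20 µM, or signal 3 deviations below plate average, so some actives read negative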;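 also: plate controls were thrombin with DMSO for no effect and buffer wells lacking thrombin for full effect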
# Active calls of the source: *; i = inactive; · = no result given; + = active, no number. Rule as the data show it, unless noted: active = inhibition above about 40%; inactive = the rest.
SMILES,TPT1 inh,Rpn11 inh,HNF4A DNA FP,CSN inh,Rpn11 inh conf,MMP-2 inh,Thrombin FP
CCCn1c(SC/C(O)=C(\C#N)c2nc3ccccc3[nH]2)n[nH]c1=O,13,+,7,9,34,-10,30
Cc1noc(C)c1CSCC(=O)OCc1nnc(-c2ccc([N+](=O)[O-])cc2)o1,·,i,-1,-4,·,·,·
CCOC(=O)C1=C(CSc2nc(-c3ccccc3)ccc2C#N)OC(N)=C(C#N)C1c1cccnc1 (centres undefined),16,·,32,32,·,·,·
CN1c2cccc3cccc(c23)N(C)C1c1cccs1,-9,i,0,-3,·,·,·
Cc1nnc(C)c2c(C)n(C(c3ccccc3)c3ccccc3)c(C)c12,20,+,3,17,-19,-36,-9
CCOC(=O)[C@]12CCC=C1N(Cc1cccc3ccccc13)C(=O)[C@H](CC(=O)NCCc1ccccc1OC)C2,·,·,0,0,·,·,·
COCCN(C(=O)COC(=O)c1c(-c2ccccc2)noc1C)c1c(N)n(Cc2ccccc2)c(=O)[nH]c1=O,-2,i,1,4,·,·,·
NC(=O)c1sc2nc(-c3ccccc3)ccc2c1N,4,+,35,4,-10,-32,-15
O=C(NNC1=Nc2cccc3cccc1c23)c1ccccc1Br,-1,+,3,-1,1,-21,4
C=CCN=c1scc(-c2ccco2)n1/N=C/c1ccc(O)c(O)c1O,3,i,-19,29,·,·,·
O=[N+]([O-])c1ccc(Sc2cccc3cccnc23)c([N+](=O)[O-])c1,1,+,-4,-2,57*,-11,0
Cc1ccsc1C1Nc2ccccc2C(=O)N1O (centres undefined),0,i,2,-12,·,·,·
COCCN(C(=O)COC(=O)c1cccs1)c1c(N)n(Cc2ccccc2)c(=O)[nH]c1=O,-1,i,0,3,·,·,·
CC(c1nnc(SCC(=O)Nc2ccc3[nH]c(=O)[nH]c3c2)n1Cc1ccccc1)N(C)C (centres undefined),-3,i,2,4,·,·,·
CCCCC(=O)Nc1ccc(C(N)=O)cc1,-2,i,2,11,·,·,·
Cc1ccccc1OCC(=O)N1N=C(C(F)(F)F)CC1(O)C(C)(C)C (centres undefined),-1,+,5,3,-1,-12,-7
COc1cccc(CNc2nc3cc(-c4ccc(F)cc4)sc3c(=O)n2C)c1,·,i,-4,4,·,·,·
O=C(O)C1=NOC(CNc2ncc(C(F)(F)F)cc2Cl)C1 (centres undefined),4,i,-2,-1,·,·,·
CCOC(=O)c1[nH]c(CSc2nnnn2-c2ccccc2C)c(C(=O)OCC)c1C,2,+,15,3,30,12,5
Cc1cc(N2CCCC2)c(F)cc1/C=C\[N+](=O)[O-],·,+,-1,31,60*,-53,22
CCSC1=N/C(=C\c2ccc3c(c2)OCO3)C(=O)S1,-9,+,-8,6,74*,-26,-53
Cc1cn([C@H]2C[C@H](O)[C@@H](CCC(=O)NCc3ccco3)O2)c(=O)[nH]c1=O,·,i,-1,-9,·,·,·
Cc1cccc(OCCSc2nc(N)cc(N)n2)c1,-1,i,0,2,·,·,·
COc1ccc(/C=C/C(=O)c2c(C)cc(C)[nH]c2=O)c2ccccc12,12,+,6,4,24,-33,5
CC(SCc1ccc(C(=O)O)o1)c1ccc(C(=O)O)o1 (centres undefined),-1,+,2,0,-8,-30,-8
SMILES,TPT1 inh,Rpn11 inh,HNF4A DNA FP,CSN inh,Rpn11 inh conf,MMP-2 inh,Thrombin FP
Cc1cccc(C(=O)OCC(=O)NCc2cccs2)c1,-1,i,-3,-1,·,·,·
CCN(CC)CCCNC(=O)c1nn(-c2ccc(OC)cc2OC)c(=O)c2ccccc12,-2,+,20,2,11,4,15
COc1ccc(C2CC(c3ccc(C)o3)=NN2C(C)=O)cc1 (centres undefined),-1,i,0,-3,·,·,·
O=C(O)C(c1ccccc1)C1CCCCC1O (centres undefined),·,i,-3,-3,·,·,·
CC1(C)CC2(C)OC2C2(C1)N=NC(=Nc1ccccc1)O2 (centres undefined),·,i,0,-3,·,·,·
CCOC(=O)/C=c1/s/c(=C/c2ccc3cc(OC)ccc3c2)c(=O)n1CC(=O)NCC1CCCO1 (centres undefined),·,·,34,24,·,·,·
O=C1N/C(=N/NC(=O)c2cccc3ccccc23)S/C1=C\c1ccccc1OCc1ccccc1,·,+,-11,6,20,21,13
CSc1ccc(/C=C/C(=O)N2CCN(c3ccccn3)CC2)cc1,-5,i,-2,-2,·,·,·
CCCCCCSc1ccc(-c2nc3ccc(Cl)cn3c2NCCCC)cc1OC,·,+,12,4,-11,18,-14
Cc1cc(SCC(=O)c2ccc(Cl)cc2)nc(=O)[nH]1,7,+,8,8,1,-14,-7
CSc1ccc(CN2CCC(C)(Oc3ccc(-n4ccnc4)cc3)C2)cc1 (centres undefined),·,i,1,1,·,·,·
CCCc1noc(-c2ccc(-c3ccccc3)cc2)n1,-7,+,-35,2,-1,-9,-11
CCN(CC(=O)Nc1ccc(OC)cc1)C(=O)Cc1cccs1,10,i,2,9,·,·,·
CCOc1ccc(/C=C2\SC(=S)N(CCC(=O)Nc3ccc(C(=O)O)cc3)C2=O)cc1,-1,+,3,6,15,-42,-16
COc1ccc(OC)c(N(C(=O)c2ccco2)C(C(=O)NC2CCCC2)c2cc(OC)c(OC)c(OC)c2)c1 (centres undefined),2,i,6,-1,·,·,·
COc1ccccc1NC(=O)Nc1ccc(S(=O)(=O)Nc2onc(C)c2C)cc1,·,i,4,-2,·,·,·
COc1cc2cc(Oc3ccc4ccc(=O)oc4c3)c(=O)oc2cc1OC1OC(COC(=O)CC(C)(O)CC(=O)O)C(O)C(O)C1O (centres undefined),-3,i,-5,9,·,·,·
CCN1CCCC1CNC(=O)Cn1cc(C)c(=O)[nH]c1=O (centres undefined),·,i,2,0,·,·,·
CCCc1nc2c3ccccc3ccn2c1Cc1ccc(C)cc1,·,+,8,11,35,25,19
CC1CCN(C(=O)CSc2nnc(CNC(=O)c3c(F)cccc3F)o2)CC1,-3,i,-2,0,·,·,·
CCOC(=O)Cc1csc(NC(=O)c2ccc(Cl)nc2)n1,12,+,9,6,21,-33,-1
